Counter-ions that a name gives are not always drawn.
Columns and labels:
[1] = Cytotoxic activity against human BGC823 cells by MTT method; assay type: functional, cell-based; conditions: BGC-823
How it was run: (§1)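 MTT assay on the cancer cell line. IC50 taken as the concentration that cuts absorbance to 50% of control. Values are means of three independent experiments.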

[2] = Cytotoxic activity against human H460 cells by MTT method; assay type: functional, cell-based; conditions: NCI-H460; how it was run: as §1
[3] = system: HCT-116; experiment: Cytotoxic activity against human HCT116 cells by MTT method; assay type: functional, cell-based; how it was run: as §1
[4] = Inhibition of Saccharomyces cerevisiae alpha-glucosidase pre-incubated for 10 mins at 25 degC before addition of p-nitrophenyl-alpha-D-glucopyranoside substrate by UV absorption based assay
How it was run: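 Yeast α-glucosidase at 1.0 U/mL in 0.1 M K3PO4 buffer, pH 6.9, mixed with test compound in DMSO. Preincubated 10 min at 25 °C, then started with PNPG (5.0 mM solution in the same buffer). A405 was read at once and again after 5 min at 25 °C. ΔA was compared with a DMSO control to give % inhibition and IC50, as means of three independent experiments.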

[5] = system: HepG2; experiment: Cytotoxic activity against human HepG2 cells by MTT method; assay type: functional, cell-based; how it was run: as §1
[6] = system: HeLa; experiment: Cytotoxic activity against human HeLa cells by MTT method; assay type: functional, cell-based; how it was run: as §1

Row | SMILES | IC50 [1] | IC50 [2] | IC50 [3] | IC50 [4] | IC50 [5] | IC50 [6]
1 | CC(C)c1cc2c(c(O)c1O)[C@]13CO[C@H]2C[C@H]1C(C)(C)C[C@H](O)C3 | > 10 µM | > 10 µM | > 10 µM | > 1 mM | > 10 µM | > 10 µM
2 | CC(C)C1=CC2=C(C(=O)C1=O)[C@]13CO[C@H]2C[C@H]1C(C)(C)C[C@H](O)C3 | > 10 µM | > 10 µM | 7.3 µM | > 1 mM | > 10 µM | > 10 µM
3 | CC1=CC(=O)[C@@H](O)[C@]2(C)C[C@]3(O)OC(=O)C(C)=C3C[C@@H]12 | > 10 µM | > 10 µM | > 10 µM | 0.568 mM | > 10 µM | > 10 µM
4 | C[C@H]1O[C@H](O[C@H]2[C@H](O)[C@@H](O)[C@@H](O[C@H]3[C@H](O)[C@@H](O)C(O)O[C@@H]3CO)O[C@@H]2CO)[C@H](O)[C@@H](O)[C@@H]1N[C@H]1C=C(CO)[C@@H](O)[C@H](O)[C@H]1O (stereo not given in full) [ACARBOSE] |  |  |  | 0.169 mM |  | 
5 | CC(C)C1=C[C@]23Oc4c(C(C)C)cc5c(c4O[C@@]2(C(=O)C1=O)C12COC3C[C@H]1C(C)(C)C[C@H](O)C2)C12COC5C[C@H]1C(C)(C)C[C@H](O)C2 (stereo not given in full) | 4.8 µM | 8.5 µM | 6.3 µM | > 1 mM | 5.2 µM | 5.2 µM
6 | CC(C)C1=C[C@@]23Oc4c(C(C)C)cc5c(c4O[C@]2(C(=O)C1=O)C12COC3C[C@H]1C(C)(C)C[C@H](O)C2)C12COC5C[C@H]1C(C)(C)C[C@H](O)C2 (stereo not given in full) | > 10 µM | > 10 µM | > 10 µM | > 1 mM | > 10 µM | > 10 µM
7 | CC(=O)O[C@@H]1C[C@H](O)[C@H](C)[C@H]2CC3=C(C)C(=O)O[C@]3(O)C[C@@]21C | > 10 µM | > 10 µM | > 10 µM | > 1 mM | > 10 µM | > 10 µM
8 | CC(=O)O[C@@H]1C(=O)C=C(C)[C@@H]2CC3=C(C)C(=O)O[C@@]3(O)C[C@@]12C | > 10 µM | > 10 µM | > 10 µM | > 1 mM | > 10 µM | > 10 µM
9 | CC(=O)O[C@H]1C[C@@H](O)[C@@]2(C)C[C@@]3(O)OC(=O)C(C)=C3C[C@@H]2[C@H]1C | > 10 µM | > 10 µM | > 10 µM | > 1 mM | > 10 µM | > 10 µM
10 | COc1cccc2c1C(=O)c1c(O)c3c(c(O)c1C2=O)C[C@@](O)(C(=O)CO)C[C@@H]3O[C@H]1C[C@H](N)[C@H](O)[C@H](C)O1 [DOXORUBICIN HYDROCHLORIDE] | 0.76 µM | 0.24 µM |  |  | 0.24 µM | 0.72 µM
11 | CC1=C2C[C@@H]3[C@@H](C)[C@@H](O)C[C@@H](O)[C@@]3(C)C[C@@]2(O)OC1=O | > 10 µM | > 10 µM | > 10 µM | > 1 mM | > 10 µM | > 10 µM
12 | CC(=O)O[C@@H]1C(=O)C=C(C)[C@]2(O)CC3=C(C)C(=O)O[C@@]3(O)C[C@@]12C | > 10 µM | > 10 µM | > 10 µM | 0.3 mM | > 10 µM | > 10 µM

— ChEMBL document CHEMBL3580648, “Dimeric Abietane Diterpenoids and Sesquiterpenoid Lactones from Teucrium viscidum” (J Nat Prod, 2015)
